INS-1E rescue – protection of INS-1E cells from cytokine death, primary screen, ATP luminescence, single point; INS-1E cytokine-induced death, 48 h; normalised: neutral wells 0, positive control 100; protection from cytokine-induced ATP loss, % at 10 µM; actives 0.1% (n = 20,000); AID 488910, 2010;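 active means mean replicate protection from cytokine-induced ATP loss at least 50% and at least 75% of replicates each reaching 50%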
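Test system: INS-1E rat cells | Quantity: 8000 cells per well | Medium: Phenol-red-free RPMI with 5% fetal bovine serum | Reagent: Cytokine cocktail of IFN-γ, TNF-α and IL-1β | Doses: One compound concentration, pin transfer | Timing: 48 h co-treatment, 10 min post-lysis read | Technique: Luminescent ATP assay (CellTiter-Glo)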
A1 apoptosis 2 – A1 inhibitors via caspase activation, primary screen, cell-based, luminescence, HTS, two replicates; caspase activation, % (test concentration not listed); 24,000 tested, under 10 active; MEF A1-2A-BIM cells, caspase-Glo luminescence, 3 h; percent of clofoctol response, DMSO zero; in the data active means caspase activation above about 5.9%
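Test system – A1-2A-BIM-expressing MEF cells · Input – 2500 cells/well · Medium – RPMI-1640 growth medium with 10% FBS · Compound dosing – 50 nL pinned compound · Timing – 3 h compound exposure at 37 °C · Technique – Caspase-Glo luminescence (DEVD substrate) · Evaluation – Caspase-3/7 activity from luminescence increase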
T cruzi intra – inhibitors of intracellular Trypanosoma cruzi, primary screen, cell-based, plate reader, single point, set 2; actives 4.9% (n = 22,000); AID 651903, 2012; intracellular Trypanosoma cruzi in host cells; activity score (inhibition), % at 5.01 µM; in the data active means activity score above about 55%;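 further: parasites and compound incubated about four days before reading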
Numbers stand for hits; 0 = inactive; ? = inconclusive; - = no result shown. The sample as a whole holds a higher share of hits than the screen did.

SMILES | INS-1E rescue | A1 apoptosis 2 | T cruzi intra
C[C@H](CO)N1C[C@H](C)[C@H](CN(C)Cc2ccc(-c3ccccc3)cc2)Oc2ccc(NS(=O)(=O)c3ccc(Cl)cc3)cc2C1=O | 0 | 0 | 56.3
CCOc1cc(/C=N/NC(=O)c2ccccn2)ccc1O | 0 | 0 | 0
C=CCNC(=O)[C@H]1[C@@H]2C(=O)O[C@@H](c3ccccc3)[C@@H](c3ccccc3)N2[C@@H](c2ccc(O)cc2)[C@]12C(=O)N(C(=O)OCCOC)c1ccccc12 | - | 0 | -
COc1ccc(S(=O)(=O)N(C)C[C@H]2Oc3c(NC(=O)c4nc5ccccc5s4)cccc3C(=O)N([C@@H](C)CO)C[C@H]2C)cc1 | 0 | - | 0
C[C@H](CO)N1C[C@H](C)[C@@H](CN(C)Cc2ccccc2)Oc2ccc(NC(=O)Nc3cccc4ccccc34)cc2CC1=O | - | 0 | -
C[C@H](CO)N1C[C@H](C)[C@H](CN(C)Cc2ccc(C(=O)Nc3ccccc3N)cc2)Oc2ccc(NS(=O)(=O)c3cccs3)cc2C1=O | 0 | - | 65.4
O=C(N/N=C\c1cc(Br)ccc1O)c1ccccc1O | 0 | - | 0
Cc1cc(C(=O)Nc2cccc3c2O[C@@H](CN(C)C(=O)Nc2ccccc2)[C@@H](C)CN([C@H](C)CO)C3=O)n(C)n1 | 0 | 0 | 61
C[C@@H]1CCCCO[C@@H](CN(C)S(=O)(=O)c2ccc(Cl)cc2)[C@@H](C)CN([C@H](C)CO)C(=O)c2cc(NC(=O)Nc3ccc(C(F)(F)F)cc3)ccc2O1 | 0 | - | 0
COc1cccc(S(=O)(=O)N(C)C[C@@H]2Oc3ncc(C#Cc4ccc(OC)c(OC)c4)cc3C(=O)N([C@H](C)CO)C[C@@H]2C)c1 | 0 | 0 | 0
O=C(N/N=C/c1ccc2ccccc2c1)c1ccccn1 | 0 | 0 | 0
C[C@@H]1CN([C@@H](C)CO)C(=O)c2cccc(NC(=O)C3CCCCC3)c2O[C@H]1CN(C)Cc1ccc(Oc2ccccc2)cc1 | 0 | - | 65.6
C[C@@H]1CN([C@@H](C)CO)C(=O)c2cccc(NC(=O)CCCCCC(=O)Nc3ccccc3N)c2O[C@@H]1CN(C)S(=O)(=O)c1ccc(F)cc1 | 0 | 0 | 0
C[C@@H]1CN([C@@H](C)CO)C(=O)c2cc(NC(=O)Nc3ccc(C(F)(F)F)cc3)ccc2O[C@@H]1CN(C)C(=O)Nc1ccc(F)cc1 | 0 | - | 57.9
COc1cccc(S(=O)(=O)N(C)C[C@@H]2Oc3ncc(C#Cc4ccc(C(F)(F)F)cc4)cc3C(=O)N([C@H](C)CO)C[C@@H]2C)c1 | - | - | 88.8
Cc1noc(C)c1NC(=O)N(C)C[C@@H]1OCCCC[C@@H](C)Oc2ccc(NC(=O)Cc3ccccc3)cc2C(=O)N([C@@H](C)CO)C[C@@H]1C | - | 0 | -
O=C(CCCCCC(=O)Nc1ccccc1O)N/N=C\c1cccnc1Cl | 0 | - | 0
O=C(NO)c1cccc(C(=O)N/N=C/c2cccnc2)c1 | 0 | 0 | 0
COC(=O)[C@@]1(Cc2ccccc2N=[N+]=[N-])N=C(c2ccc(OCCCO)cc2)O[C@H]1c1ccccc1 | - | 0 | -
C[C@H](CO)N1C[C@H](C)[C@@H](CN(C)Cc2ccc(-c3ccccc3)cc2)Oc2ccc(NC(=O)NC3CCCCC3)cc2CC1=O | - | 0 | -
C[C@@H]1CN([C@H](C)CO)C(=O)Cc2cc(NC(=O)Nc3ccc4c(c3)OCO4)ccc2O[C@H]1CN(C)C(=O)Nc1ccc(C(F)(F)F)cc1 | 0 | - | 0
C[C@H](CO)N1C[C@H](C)[C@H](CN(C)S(=O)(=O)c2cccs2)Oc2ncc(C#Cc3ccc(F)cc3)cc2C1=O | - | - | 65.1
COC(=O)CCCCCCC(=O)N/N=C/c1ccc(C)o1 | 0 | - | 0
COc1ccc(Br)c(/C=N/NC(=O)c2ccccc2O)c1 | 0 | - | 0
C[C@@H]1CN([C@H](C)CO)C(=O)c2cccc(NC(=O)c3ccncc3)c2O[C@@H]1CN(C)C(=O)Nc1ccccc1 | 0 | 0 | 0
SMILES | INS-1E rescue | A1 apoptosis 2 | T cruzi intra
COC(=O)C(CC#Cc1ccc2c(c1)[C@]1(C(=O)N2)[C@H](C(=O)N2CCCCCCC2)[C@H]2C(=O)O[C@H](c3ccccc3)[C@H](c3ccccc3)N2[C@@H]1c1ccc(O)cc1)C(=O)OC | - | 0 | -
COc1ccc(S(=O)(=O)N(C)C[C@@H]2Oc3c(NC(=O)c4nc5ccccc5s4)cccc3C(=O)N([C@H](C)CO)C[C@@H]2C)cc1 | 0 | 0 | 69.8
Cc1ccc(S(=O)(=O)N(C)C[C@H]2Oc3ccc(NS(=O)(=O)c4ccccc4)cc3C(=O)N([C@@H](C)CO)C[C@@H]2C)cc1 | 0 | 0 | 0
C[C@H](CO)N1C[C@H](C)[C@H](CN(C)S(=O)(=O)c2cccs2)Oc2c(NC(=O)c3nc4ccccc4s3)cccc2C1=O | 0 | 0 | 75.5
C[C@H]1CN([C@@H](C)CO)C(=O)Cc2cc(NS(=O)(=O)c3ccccc3)ccc2O[C@@H]1CN(C)Cc1ccc(Cl)c(Cl)c1 | 0 | 0 | 65
Cc1ccc(S(=O)(=O)N(C)C[C@@H]2Oc3ccc(NS(=O)(=O)c4ccc(Cl)cc4)cc3CC(=O)N([C@H](C)CO)C[C@H]2C)cc1 | 0 | - | 0
C[C@@H]1CN([C@@H](C)CO)C(=O)Cc2cc(NC(=O)Nc3ccc4c(c3)OCO4)ccc2O[C@@H]1CN(C)Cc1ccc2c(c1)OCO2 | 0 | - | 0
O=C(CCCCCC(=O)Nc1ccccc1O)N/N=C/[C@@H](O)[C@H](O)[C@H](O)CO | - | 0 | -
C[C@H](CO)N1C[C@H](C)[C@H](CN(C)CC2CCCCC2)Oc2c(NC(=O)Nc3ccc(C(F)(F)F)cc3)cccc2C1=O | 0 | 0 | 56.3
C[C@H]1CN([C@@H](C)CO)C(=O)c2cccc(NC(=O)c3cnccn3)c2O[C@@H]1CN(C)Cc1ccc(C(=O)Nc2ccccc2N)cc1 | 0 | 0 | ?
COc1ccc(S(=O)(=O)Nc2ccc3c(c2)CC(=O)N([C@@H](C)CO)C[C@@H](C)[C@@H](CN(C)S(=O)(=O)c2ccc(F)cc2)O3)cc1 | 0 | - | 63.5
C[C@@H]1CN([C@@H](C)CO)C(=O)c2cc(NS(=O)(=O)c3cccs3)ccc2O[C@H]1CN(C)Cc1ccc(C(=O)Nc2ccccc2N)cc1 | 0 | 0 | 0
COC(=O)CCCCCCC(=O)N/N=C/c1ccc[nH]1 | 0 | - | 0
C[C@@H]1CN([C@H](C)CO)C(=O)Cc2cc(NC(=O)Nc3cccc4ccccc34)ccc2O[C@@H]1CN(C)Cc1ccccc1 | 0 | 0 | 68.2
COC(=O)CCCCCCC(=O)N/N=C/c1ccccn1 | 0 | 0 | 0
C[C@H]1CN([C@@H](C)CO)C(=O)c2cccc(NC(=O)Nc3ccc(C(F)(F)F)cc3)c2O[C@@H]1CN(C)C | 0 | 0 | 0
C[C@H]1CN([C@@H](C)CO)C(=O)c2cccc(NC(=O)c3nc4ccccc4s3)c2O[C@@H]1CN(C)Cc1ccc(C(F)(F)F)cc1 | 0 | - | 64
C[C@H](CO)N1C[C@H](C)[C@H](CN(C)Cc2ccc(Cl)c(Cl)c2)Oc2c(NC(=O)c3nc4ccccc4s3)cccc2C1=O | 0 | 0 | 60.5
O=C(NO)c1ccc(C(=O)N/N=C/c2cccnc2Br)cc1 | 0 | 0 | 0
Cc1ccc(S(=O)(=O)N(C)C[C@@H]2Oc3ncc(-c4cccc(C(F)(F)F)c4)cc3C(=O)N([C@H](C)CO)C[C@@H]2C)cc1 | - | 0 | 61.0

Source: PubChem BioAssay
